UCH37 DUB inh: inhibitors of human UCH37 deubiquitinase, primary screen, biochemical, Ub-AMC cleavage, fluorescence. Ubiquitin carboxyl-terminal hydrolase isozyme L5 (Homo sapiens), Q9Y5K5. AID 588478, 2011. 330,000 tested, 0.33% active. purified proteasome/UCH37. inhibition, % (no concentration beside the values);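 active = mean inhibition over replicate wells above about 20%, limit read from the data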;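 also: 0% = compound-free wells with enzyme and 100% = wells lacking proteasome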
Target sequence (Q9Y5K5 whole entry, looked up): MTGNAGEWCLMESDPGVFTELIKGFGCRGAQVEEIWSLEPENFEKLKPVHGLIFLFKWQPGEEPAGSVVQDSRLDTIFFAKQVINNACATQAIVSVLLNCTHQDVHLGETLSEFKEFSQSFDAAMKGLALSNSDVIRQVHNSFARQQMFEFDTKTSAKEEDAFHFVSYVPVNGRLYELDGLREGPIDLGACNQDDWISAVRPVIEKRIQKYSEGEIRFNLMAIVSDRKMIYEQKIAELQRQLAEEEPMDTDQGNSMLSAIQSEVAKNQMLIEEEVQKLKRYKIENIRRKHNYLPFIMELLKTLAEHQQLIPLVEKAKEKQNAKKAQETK
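Material: Human UCH37 enzyme supplied as purified proteasome complex | Schedule: 30 min compound-proteasome preincubation then 25 min substrate reaction, room temperature | Detection: AMC fluorescence from Ub-AMC cleavage, excitation 355 nm, emission 460 nm | Benchmarks: Wells without proteasome as full block, compound-free enzyme plus substrate as uninhibited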
cardiac RTF act: cardiac RTF calcium sensitivity activators, primary screen, biochemical, IANBD-TnC fluorescence, EC20 calcium; IANBD-labeled TnC RTF fluorescence at EC20 calcium; 0% EC20 calcium, 100% full calcium; activation, % at 7.2 µM; 340,000 tested, 0.24% active;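 active = activation above the mean over all tested compounds plus 3 SD, cut at about 30% in these data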;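 also: rise in fluorescence read as greater calcium sensitivity of cardiac thin filaments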
SUMO Mot1 rescue: yeast Mot1-301 growth rescue at high temperature, primary screen, SUMOylation pathway inhibitor project, S. cerevisiae, ATP luminescence, 38.5C; S. cerevisiae Mot1-301 growth rescue; percent above DMSO median, 100 means doubled; growth rescue, % at 18.8 µM; 320,000 tested, 1% active;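 active = every valid replicate shows activation above 250% relative to neutral control wells; inactive = the rest, any valid replicate at or below 250%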;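 also: OY570 slx delta 5 strain wells were the positive control but not used for scaling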
RTF Ca sens inh: cardiac RTF calcium sensitivity inhibitors, primary screen, biochemical, IANBD-TnC fluorescence, EC70 calcium; Troponin I, cardiac muscle (Homo sapiens) + Troponin T, cardiac muscle (Homo sapiens) + …; IANBD-labeled cardiac RTF, Ca2+ fluorescence; inhibition, % at 7.15 µM; 340,000 tested, 0.12% active;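 active = inhibition above the mean inhibition of all tested compounds plus 3 SD, cut at about 17% in these data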;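 also: assay run at fixed EC70 calcium of 1.6 mM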
Efflux pump inh: inhibitors of Candida efflux pumps in yeast, primary screen, S. cerevisiae, Nile Red, multiplex; inhibition, % at 10 µM; 330,000 tested, 0.44% active; S. cerevisiae Candida pump triplex; AID 485275, 2010;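 active = plate passing quality check with inhibition over a set limit, or well fluorescence over plate mean plus 4 SD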;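 also: Nile Red retained in pooled yeast measured as flow cytometry median fluorescence; 0% = buffer negative control and 100% = Enniatin B positive control; higher means more Nile Red kept so more efflux inhibition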
ARNT TACC3 PPI: disruptors of ARNT/TACC3 protein interaction, primary screen, biochemical, AlphaScreen, single concentration. AlphaScreen His-ARNT PAS-B/GST-TACC3 binding, luminescence; TACC3 fragment carries E629A point mutation. inhibition, % at 9.99 µM. 390,000 tested, 0.66% active;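 active = mean inhibition of replicates at least 50% and at least half of replicates each reaching 50%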;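 also: 0% = complete ARNT plus TACC3 wells and 100% = ARNT alone without TACC3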
* hit, by the source's call; i = inactive; . = not tested or not shown; + = active, no number. Only some compounds are listed: those with a hit (about 2.1% of all), similar ones and a draw of the others.

SMILES | UCH37 DUB inh | cardiac RTF act | SUMO Mot1 rescue | RTF Ca sens inh | Efflux pump inh | ARNT TACC3 PPI
CN1C(=O)/C(=C2/C=Cc3ccccc3N2CCCS(=O)(=O)O)SC1=S | 24* | -6 | 48 | 11 | 0 | 7
Cc1cc(C(=O)NC(Cc2c[nH]c3ccccc23)C(=O)O)c(C)o1 (stereo not drawn) | 0 | 3 | -13 | -9 | 0 | -9
O=C(NC1CC1)C1=C[C@@H](C2CC2)C[C@@H](OCCCCO)O1 | 23* | -1 | 14 | -10 | 0 | 7
CC(=NNc1ccc(F)cc1F)c1ccccc1O | -1 | . | . | . | . | .
Cc1cc([N+](=O)[O-])nn1CC(=O)N/N=C/c1ccccc1O | . | 3 | 1 | -7 | 0 | 68*
CCCN1C(=O)/C(=C/C=C2\N(CC)c3ccccc3C2(C)C)SC1=S | 9 | 52* | -10 | -69 | 0 | -6
CCOc1cc(C=NNC(=O)NN=Cc2ccc(O)c(OCC)c2)ccc1O | 8 | . | . | . | . | .
CCCC(C)=NNc1nc2c(c(=O)n(C)c(=O)n2C)n1C | 4 | . | . | . | . | .
CC(C)NC(=O)Nc1ccc2c(c1)C(=O)N([C@@H](C)CO)C[C@@H](C)[C@H](CN(C)C(=O)C1CCCCC1)OCCCC[C@H](C)O2 | . | . | . | . | . | 46*
CC(C)Oc1cccc(C(=O)NC(=S)Nc2cccc(NC(=O)c3ccccc3Cl)c2)c1 | 6 | 0 | 150 | -10 | 0 | 49*
O=C(N/N=C/c1cc(Cl)ccc1O)c1ccncc1 | . | 4 | 6 | -12 | 0 | 69*
O=C(Nc1ccc(N2CCCC2)cc1)C(Cl)c1ccccc1 (stereo not drawn) | . | -1 | -12 | 5 | 0 | +
O=C(O)CCCNS(=O)(=O)Cc1ccccc1 | 0 | -5 | 4 | -3 | 0 | 5
O=C(CSc1nnc(-c2ccc(F)cc2)n1-c1ccccc1)NCCN1C(=O)CSC1=O | 2 | 5 | 5 | -6 | 0 | -4
O=C(NCCCn1ccnc1)c1cccc(Cl)c1 | 0 | -2 | -3 | -6 | 0 | -5
COc1ccc(NC(=O)CSc2nnnn2-c2ccc(OC)cc2)cc1 | 2 | -8 | -11 | 5 | 0 | .
c1ccc(-c2nnc(-c3ccccn3)c(-c3ccccn3)n2)nc1 | 5 | . | 2 | . | 0 | .
Cc1ccc(-n2nc3c(=O)n(CCCC(=O)NCc4ccccc4C)nc(C)c3c2C)cc1 | 6 | -1 | 23 | -6 | 0 | .
CC(=NNC(=O)COc1cccc(Cl)c1)c1ccc2c(c1)OCCO2 | 2 | . | . | . | . | .
CC(C)CN(C(=O)CSc1nn(-c2ccc(Cl)cc2)c(=S)s1)C1CCS(=O)(=O)C1 (stereo not drawn) | 0 | 5 | 0 | -2 | 0 | 36*
O=S1(=O)N=C(N(CCO)/N=C/c2ccncc2)c2ccccc21 | . | 12 | 10 | 5 | 0 | 72*
CCn1c(Cl)c(C=O)sc1=NS(=O)(=O)c1ccccc1 | 3 | . | . | . | . | .
Cc1nc(SCC(=O)N2CCCCC2)c2c(C)c(C)sc2n1 | -1 | 3 | 309* | -9 | 0 | 3
Cc1noc(C)c1NC(=O)N(C)C[C@@H]1Oc2c(NC(=O)c3ccc(-c4nccs4)cc3)cccc2C(=O)N([C@H](C)CO)C[C@H]1C | . | . | . | . | . | 31*
CCOC(=O)c1ccccc1NC(=O)COC(=O)C1=COCCO1 | 1 | -4 | 286* | -3 | 0 | -8
SMILES | UCH37 DUB inh | cardiac RTF act | SUMO Mot1 rescue | RTF Ca sens inh | Efflux pump inh | ARNT TACC3 PPI
CCCCN(C(=O)C1CCN(C(=O)c2ccccc2C)CC1)c1c(N)n(CC(C)C)c(=O)[nH]c1=O | 1 | -9 | . | 3 | . | 12
COc1ccc(CC(=O)NN=C(C)CC(=O)Nc2ccc(N(C)C)cc2)cc1OC | 3 | . | . | . | . | .
Cc1nn(-c2ccccc2)c(C)c1C=NNC(=O)c1cnccn1 | 8 | . | . | . | . | .
COc1ccc(C)cc1Nc1n[n+](C)c(-c2ccc(O)cc2O)s1 | 23* | 1 | -4 | -4 | 0 | -17
Cc1cc(N(C)N)nc(NC(=O)NS(=O)(=O)c2ccccc2Cl)n1 | . | -4 | -11 | 5 | 0 | 59*
COc1ccccc1/C=C/C(=O)NCC(=O)NN=Cc1ccc2c(c1)OCO2 | -1 | . | . | . | . | .
CCCCC(=O)Nc1ccc(C(=O)Nc2ccc(OC)cc2[N+](=O)[O-])cc1 | 2 | 81* | 1 | -70 | 3 | -3
COc1ccc(NC(=O)CSc2ccccn2)cc1 | 1 | 9 | 0 | 0 | 0 | -7
CCOC(=O)c1cc2sccc2n1CC(=O)O | 2 | 1 | -19 | -3 | 0 | 1
COc1ccc(N=C2NC(=O)S/C2=C\c2ccc(N(C)C)cc2)cc1 | . | 174* | -27 | -114 | 0 | -5
CC(C)COc1ccc(C(=O)OCCN2CCCCC2)cc1 | 4 | -1 | 138 | -7 | 0 | +
O=C(NCc1ccccc1F)c1ccc2c(c1)OCO2 | 1 | -6 | -3 | -5 | 0 | -25
N#Cc1cc(Cl)c(N2CCOCC2)cc1C#N | 1 | 5 | 157 | -9 | 0 | -2
Cc1ccc(C)n1-c1sccc1C(=O)O | 16 | -31 | . | 65* | . | -4
CCNc1nc(NCC)nc(C(=O)NN)n1 | 4 | 8 | 78 | -1 | 0 | 75*
O=C(NN=Cc1nn(-c2ccccc2)cc1-c1ccccc1)c1ccncc1 | -43 | . | . | . | . | .
CCCCN1C(=O)/C(=C/C=C2/CC(C)(C)CN2C)SC1=S | 9 | 396* | 12 | -457 | 0 | 3
CC(=NN=Cc1ccccc1)c1nnn(-c2nonc2N)c1C | 3 | . | . | . | . | .
Nc1ccc2c3c(cccc13)-c1ccccc1-2 | 0 | 359* | . | -416 | . | -13
NC(=O)NC(=O)CC1S/C(=N/N=C2/NC(=O)CS2)NC1=O (stereo not drawn) | 2 | -2 | -20 | -7 | 0 | 66*
COc1ccc(CC(=O)NN=C(C)CC(=O)Nc2ccc3c(c2)OCCO3)cc1OC | 2 | . | . | . | . | .
CC(=O)C(=NNc1cccc(Cl)c1)N1CCOCC1 | 12 | . | . | . | . | .
COc1ccccc1/C=N/NC(=O)CC(=O)NCc1cccnc1 | . | 1 | 0 | 2 | 0 | 2
N#C[C@H]1[C@H](c2ccc(C#Cc3ccccc3F)cc2)[C@@H](CO)N1C(=O)C1CCCCC1 | . | . | . | . | . | 47*
COc1ccc(C(=O)NC2CC2)cc1OC1CCN(Cc2ccc(NC(C)=O)cc2)CC1 | 3 | 1 | . | -7 | . | -4
CN1CC=C2C(C#N)=C(N)C(C#N)(C#N)[C@H](c3cccs3)[C@H]2C1 | . | 41* | -15 | -86 | 0 | 27

Assay outcomes as filed in PubChem BioAssay.
